The values that follow come from ChEMBL document CHEMBL1123291, “Modified di- and tripeptides of the C-terminal portion of oxytocin and vasopressin as possible cognition activation agents” (1986).

The structures appear in SMILES notation. Non-standard residues stand in square brackets, D forms with d. Residues, ends and D or L forms follow the SMILES beside them. ξ: configuration not given here. *: point of attachment. Arg(NO2) = N=C(NCCC[C@H](N)C(=O)O)N[N+](=O)[O-]; ξArg(NO2) = N=C(NCCCC(N)C(=O)O)N[N+](=O)[O-]; Cbz = O=C(OCc1ccccc1)*; Boc = CC(C)(C)OC(=O)*; ξK = NCCCCC(N)C(=O)O

Holding throughout (type): functional
Assay [1] relates to Rattus norvegicus. In words: Ability (% reversal in rats) to reverse electroconvulsive shock-induced amnesia in rodents at a dose of 0.10 (mg/kg) (following intramuscular dosing). The method, boiled down:
(§1)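 Passive avoidance (step-through, lighted vs darkened compartment). […], ECS (20 mA, 1 s) was given transcorneally via saline-soaked electrodes, and maximal hindlimb extension was required. Drug was given im at selected doses 2 h post-training. One hour later, entry latency to the dark side was recorded, with 60 s counted as retention. At least 75% of ECS controls had to be amnesic. Replicates were mostly not run.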

Assay [2] has as its system Rattus norvegicus. In words: Ability (% reversal in rats) to reverse electroconvulsive shock-induced amnesia in rodents at a dose of 0.010 (mg/kg) administered intramuscularly (im). The method, boiled down:
as §1

Assay [3] has as its system Rattus norvegicus. In words: Ability (% reversal in rats) to reverse electroconvulsive shock-induced amnesia in rodents at a dose of 0.0010 (mg/kg) (following i.m. administration). The method, boiled down:
as §1

In assay [4] the test system is Rattus norvegicus. In words: Compound was tested for its ability (% reversal in rats) to reverse electroconvulsive shock-induced amnesia in rodents at a dose of 10 (mg/kg) administered intramuscularly (im). The method, boiled down:
as §1

Assay [5] deals with Rattus norvegicus. The assay can be described thus: Compound was tested for its ability (% reversal in rats) to reverse electroconvulsive shock-induced amnesia in rodents at a dose of 1 (mg/kg) administered intramuscularly (im). The method, boiled down: as §1
The subject of assay [6] is Rattus norvegicus. In words: Compound was tested for its ability (% reversal in rats) to reverse electroconvulsive shock-induced amnesia in rodents at a dose of 100 (mg/kg) administered intramuscularly (im). The method, boiled down: as §1
For assay [7], the system named is Mus musculus. In words: Ability to reverse electroconvulsive shock-induced amnesia in rodents following 1 ug/kg i.m. administration. The method, boiled down:
as §1

The subject of assay [8] is Mus musculus. In words: Ability to reverse electroconvulsive shock-induced amnesia in rodents following 0.01 mg/kg i.m. administration. The note with it: route intramuscular. The method, boiled down: as §1
The subject of assay [9] is Mus musculus. In words: Ability to reverse electroconvulsive shock-induced amnesia in rodents following 0.1 mg/kg i.m. administration. The conditions noted are these: route intramuscular. The method, boiled down: as §1

For `CC(C)CC(CSCC(=O)O)NC(=O)c1ccccn1` (centres undefined), the Reversal in the assay with Rattus norvegicus [1] is given as 14%; with Rattus norvegicus [2] it was 0%; in the assay on Rattus norvegicus [3], 57%.

Regarding `NC(=O)CNC(=O)COCC1CCCN1C(=O)OCc1ccccc1` (centres undefined), the values for the Reversal with Rattus norvegicus [1], in the assay on Rattus norvegicus [2] and with Rattus norvegicus [3] were 20%, 33% and 56%, respectively.

Consider `CC(C)CC(OCC1CCCN1C(=O)OCc1ccccc1)C(=O)NCC(=O)O` (centres undefined), for which the values for the Reversal in the assay on Rattus norvegicus [1], in the assay on Rattus norvegicus [2] and in the assay on Rattus norvegicus [3] were 43%, 71% and 29%, respectively.

As to `CC(C)(C)OC(=O)N1CCCC1CN[C@@H](CCCCNC(=O)OCc1ccccc1)C(=O)NCC(N)=O` (some centres undefined), the Reversal is 16% in the assay with Rattus norvegicus [1], 33% with Rattus norvegicus [2] and 16% in the assay on Rattus norvegicus [3].

As to `CC(C)CC(CSCC(N)=O)NCC1CCCN1C(=O)OCc1ccccc1` (centres undefined), the Reversal in the assay on Rattus norvegicus [1] turned out to be 25%; with Rattus norvegicus [2] it was 25%; in the assay on Rattus norvegicus [3], 45%.

As to `CC(C)CC(OCC1CCCN1C(=O)OCc1ccccc1)C(=O)NCC(N)=O` (centres undefined), the Reversal worked out at 0% in the assay with Rattus norvegicus [1], 0% in the assay on Rattus norvegicus [2] and 33% in the assay with Rattus norvegicus [3].

On to `CC(C)CC(/C=C/CC(N)=O)NC(=O)C1CCCN1C(=O)OCc1ccccc1` (centres undefined), for which the Reversal was 44% in the assay with Rattus norvegicus [1], 77% in the assay on Rattus norvegicus [2] and 33% in the assay with Rattus norvegicus [3].

Regarding `O=C(NCCCCC(SCC1CCCN1C(=O)OCc1ccccc1)C(=O)[O-])OCc1ccccc1.[Na+]` (centres undefined), the Reversal stood at 45% with Rattus norvegicus [1], 12% in the assay on Rattus norvegicus [2] and 45% in the assay on Rattus norvegicus [3].

With `Cc1ccc(S(=O)(=O)N2CCCC2CNC(CC(C)C)C(=O)NCC(=O)O)cc1` (centres undefined), the Reversal in the assay on Rattus norvegicus [1] came out at 0%; in the assay on Rattus norvegicus [2], 33%; in the assay with Rattus norvegicus [3], 33%.

Take `CC(C)CC1CN(C[C@H](CC(C)C)NC(=O)[C@@H]2CCC(=O)N2)CC(=O)N1` (some centres undefined): the Reversal with Rattus norvegicus [4], with Rattus norvegicus [5] and with Rattus norvegicus [6] was 0% throughout.

Consider `CC(C)CC(CSCC(=O)O)NC(=O)C1CCCN1C(=O)OCc1ccccc1` (centres undefined), for which the Reversal was 14% in the assay with Rattus norvegicus [1]; 57% in the assay with Rattus norvegicus [2]; 69% in the assay on Mus musculus [7]; 57% in the assay on Rattus norvegicus [3]; 77% in the assay with Mus musculus [8]; 69% with Mus musculus [9].

For the compound `CC(C)CC(COCC(=O)O)NC(=O)C1CCCN1C(=O)OCc1ccccc1` (centres undefined), the Reversal with Rattus norvegicus [1] was 0%; in the assay on Rattus norvegicus [2] it was 0%; with Rattus norvegicus [3], 29%.

Take `O=C(O)COCC1CCCN1C(=O)OCc1ccccc1` (centres undefined): the Reversal with Rattus norvegicus [1] was 50%; in the assay with Rattus norvegicus [2] it was 40%; with Rattus norvegicus [4], 62%; with Rattus norvegicus [5], 37%; with Rattus norvegicus [6] it was 62%; in the assay on Rattus norvegicus [3], 40%.

As to `NC(=O)CNC(=O)[C@H](CCCCNC(=O)OCc1ccccc1)NCC1CCCN1` (some centres undefined), the Reversal in the assay with Rattus norvegicus [1] turned out to be 33%; in the assay on Rattus norvegicus [2] it was 16%; with Rattus norvegicus [4] it was 16%; in the assay with Rattus norvegicus [5], 16%; with Rattus norvegicus [6], 83%; in the assay on Rattus norvegicus [3] it was 0%.

In the case of `Cc1ccc(C(=O)NC(CSCC(=O)O)CC(C)C)s1` (centres undefined), the Reversal was 20% with Rattus norvegicus [1], 60% in the assay with Rattus norvegicus [2] and 60% in the assay on Rattus norvegicus [3].

On to `CCSCCNC(=O)C(CC(C)C)SCC1CCCN1C(=O)OCc1ccccc1` (centres undefined), for which the Reversal with Rattus norvegicus [1] came out at 0%; in the assay on Rattus norvegicus [2], 0%; in the assay on Rattus norvegicus [3] it was 33%.

For `CCCNC(=O)C(CC(C)C)SCC1CCCN1C(=O)OCc1ccccc1` (centres undefined), the results for the Reversal in the assay on Rattus norvegicus [1], in the assay with Rattus norvegicus [2] and in the assay with Rattus norvegicus [3] were 20%, 20% and 60%, respectively.

`CC(C)CC(COCC(N)=O)NC(=O)C1CCCN1C(=O)OCc1ccccc1` (centres undefined): the Reversal in the assay with Rattus norvegicus [1] amounted to 14%; with Rattus norvegicus [2], 57%; with Rattus norvegicus [3] it was 42%.

`NC(=O)CC[C@@H]1NC(=O)[C@H](Cc2ccccc2)NC(=O)[C@H](Cc2ccc(O)cc2)NC(=O)[C@@H](N)CSSC[C@@H](C(=O)N2CCC[C@H]2C(=O)N[C@@H](CCCN=C(N)N)C(=O)NCC(N)=O)NC(=O)[C@H](CC(N)=O)NC1=O`: the values for the Reversal in the assay on Rattus norvegicus [1], with Rattus norvegicus [2] and with Rattus norvegicus [3] were 60%, 100% and 0%, respectively.

On to `Cc1ccc(S(=O)(=O)N2CCCC2C(=O)NC(CNCC(=O)O)CC(C)C)cc1` (centres undefined), for which the figures for the Reversal with Rattus norvegicus [1], in the assay on Rattus norvegicus [2] and in the assay with Rattus norvegicus [3] were 17%, 33% and 17%, respectively.

As for `O=C(O)CNC(=O)COCC1CCCN1C(=O)OCc1ccccc1` (centres undefined), the Reversal in the assay on Rattus norvegicus [1] came to 57%; in the assay on Rattus norvegicus [2], 43%; in the assay with Rattus norvegicus [3] it was 14%.

Regarding `CC(C)(C)OC(=O)N1CCC[C@H]1C(=O)N[C@@H](CCCN=C(N)N)C(=O)NCC(N)=O` (Boc-Pro-Arg-Gly-NH2), the Reversal in the assay on Mus musculus [7] turned out to be 0%; in the assay with Mus musculus [8] it was 43%; with Mus musculus [9], 71%.

Take `CC(C)(C)OC(=O)N1CCC[C@H]1C(=O)N[C@@H](CCCCNC(=O)OCc1ccccc1)C(=O)NCC(N)=O` (Boc-Pro-Lys(Cbz)-Gly-NH2): the Reversal with Mus musculus [7] is 91%; in the assay with Mus musculus [8], 63%; in the assay with Mus musculus [9], 0%.

Turning to `CC(C)(C)OC(=O)N1CCC[C@H]1C(=O)N[C@@H](CCCCN)C(=O)NCC(N)=O` (Boc-Pro-Lys-Gly-NH2), the values for the Reversal with Mus musculus [7], in the assay with Mus musculus [8] and in the assay with Mus musculus [9] were 25%, 17% and 33%, respectively.

Take `CC(C)(C)OC(=O)N1CCC[C@H]1C(=O)N[C@@H](CCC/N=C(\N)N[N+](=O)[O-])C(=O)NCC(N)=O` (Boc-Pro-[Arg(NO2)]-Gly-NH2): the results for the Reversal in the assay on Mus musculus [7], with Mus musculus [8] and in the assay on Mus musculus [9] were 44%, 20% and 33%, respectively.

Turning to `CC(C)(C)OC(=O)NC(CCC/N=C(\N)N[N+](=O)[O-])C(=O)NCC(N)=O` (centres undefined) (Boc-[ξArg(NO2)]-Gly-NH2), the Reversal in the assay on Mus musculus [7] is recorded as 33%; in the assay on Mus musculus [8], 53%; in the assay with Mus musculus [9], 73%.

Regarding `CC(C)(C)OC(=O)NC(CCCCNC(=O)OCc1ccccc1)C(=O)NCC(N)=O` (centres undefined) (Boc-[ξK](Cbz)-Gly-NH2), the Reversal with Rattus norvegicus [1] is recorded as 16%; in the assay on Rattus norvegicus [2] it was 47%; in the assay with Mus musculus [7], 48%; in the assay with Rattus norvegicus [3] it was 33%; with Mus musculus [8], 53%; in the assay with Mus musculus [9], 35%.

Consider `CC(C)C[C@H](NC(=O)[C@@H]1CCCN1C(=O)OCc1ccccc1)C(=O)NCC(N)=O` (Cbz-Pro-Leu-Gly-NH2), for which the Reversal with Mus musculus [7] is given as 93%; with Mus musculus [8], 47%; in the assay with Mus musculus [9] it was 100%.

On to `CC(C)(C)OC(=O)NCCCC[C@H](NC(=O)[C@@H]1CCCN1C(=O)OCc1ccccc1)C(=O)NCC(N)=O` (Cbz-Pro-Lys(Boc)-Gly-NH2), for which the Reversal was found to be 0% with Rattus norvegicus [1], 0% with Rattus norvegicus [2] and 50% with Rattus norvegicus [3].

For `COC(=O)CNC(=O)[C@H](CCCCNC(=O)OC(C)(C)C)NC(=O)[C@@H]1CCCN1C(=O)OCc1ccccc1` (Cbz-Pro-Lys(Boc)-Gly-OMe), the Reversal in the assay with Mus musculus [7] came to 91%; with Mus musculus [8], 54%; with Mus musculus [9] it was 0%.

For `NCCCC[C@H](NC(=O)[C@@H]1CCCN1C(=O)OCc1ccccc1)C(=O)NCC(N)=O` (Cbz-Pro-Lys-Gly-NH2), the Reversal in the assay on Mus musculus [7] is on record as 9%; in the assay with Mus musculus [8] it was 100%; in the assay with Mus musculus [9], 63%.

As to `NCCCC[C@H](NC(=O)[C@@H]1CCCN1C(=O)OCc1ccccc1)C(=O)NCC(=O)O` (Cbz-Pro-Lys-Gly-OH), the Reversal with Mus musculus [7] amounted to 100%; in the assay on Mus musculus [8], 79%; in the assay on Mus musculus [9], 79%.

Take `CC(C)(C)OC(=O)NCCCCC(NC(=O)OCc1ccccc1)C(=O)NCC(N)=O` (centres undefined) (Cbz-[ξK](Boc)-Gly-NH2): the figures for the Reversal in the assay with Mus musculus [7], in the assay on Mus musculus [8] and in the assay on Mus musculus [9] were 33%, 25% and 33%, respectively.

Regarding `NC(=O)CNC(=O)[C@@H](N)CCCN=C(N)N` (H-Arg-Gly-NH2), the Reversal with Mus musculus [7] is reported as 51%; with Mus musculus [8], 20%; with Mus musculus [9], 27%.

Take `N=C(N)NCCC[C@H](NC(=O)[C@@H]1CCCN1)C(=O)NCC(N)=O` (H-Pro-Arg-Gly-NH2): the Reversal turned out to be 30% with Mus musculus [7], 0% in the assay on Mus musculus [8] and 30% in the assay on Mus musculus [9].

Take `CC(C)C[C@H](NC(=O)[C@@H]1CCCN1)C(=O)NCC(N)=O` (H-Pro-Leu-Gly-NH2): the Reversal in the assay on Rattus norvegicus [1] is given as 43%; in the assay with Rattus norvegicus [2], 43%; in the assay on Mus musculus [7], 42%; in the assay with Rattus norvegicus [3], 14%; with Mus musculus [8], 33%; in the assay with Mus musculus [9], 42%.

As for `NCCCC[C@H](NC(=O)[C@@H]1CCCN1)C(=O)NCC(N)=O` (H-Pro-Lys-Gly-NH2), the Reversal is recorded as 78% in the assay with Rattus norvegicus [1]; 78% in the assay on Rattus norvegicus [2]; 100% in the assay with Mus musculus [7]; 78% in the assay with Rattus norvegicus [3]; 48% in the assay on Mus musculus [8]; 39% in the assay with Mus musculus [9].
